Source: article PMC4470787 (Clinical cancer research : an official journal of the …, 2015)
“Also recorded” adds a separate entry of the source.

How the values were obtained:
[1] = tested on: relapsed/refractory acute lymphoblastic leukemia; test: Phase I/II study: response and survival with everolimus plus HyperCVAD; format: in vivo, human
[2] = tested on: pS6RP, p4EBP1 (Thr37/46), pAkt (Ser473); format: in vivo, human; settings: 5 of 8 tested samples; 24 h after first dose; both 5 mg and 10 mg dose levels
[3] = tested on: mTOR targets (S6RP pS235-S236, S6RP pS240-S244, 4EBP1) and Akt; test: Reverse phase protein array; format: in vivo, human
In short: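 Peripheral blood proteins from 10 patients (3 on 5 mg/day, 7 on 10 mg/day everolimus) were lysed as for western blots, taken before (C1D0) and 24 h after (C1D1) the first dose. The reverse phase protein array probed mTOR pS2448, p70S6K pT389, S6RP pS235-S236 and pS240-S244, 4EBP1 pS65 and pT37-T46, and Akt pS473 and pT308. Phospho/total ratios were compared between days 0 and 1.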

[4] = Everolimus whole blood pharmacokinetics; format: in vivo, human
In short: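 Patients with relapsed/refractory ALL took oral everolimus (5 or 10 mg/day, continuous from Cycle 1 Day 0) with HyperCVAD. Whole blood was collected in EDTA tubes 1, 2, 5, 8 and 24 h post-dose on Days 1 and 15 of Cycles 1 and 2 and held at 4°C. Drug levels were measured by validated HPLC-MS/MS with sirolimus internal standard. Cmax, Tmax, t1/2, Ke, CL, AUC0-∞ and V came from non-compartmental analysis.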

[5] = tested on: mTOR-sensitive, inflammation-associated and miR-21 target gene sets; format: in vivo, human
In short: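 Peripheral blood was sampled from 5 patients before (C1D0) and 24 h after (C1D1) the first oral everolimus dose. RNA was TRIzol-extracted, isopropanol-precipitated and 70% ethanol-washed, accepted at integrity number >7, and amplified/biotinylated via oligo(dT) reverse transcription and T7 transcription with biotin-UTP. It was hybridised to HumanHT-12 v4 bead chips and analysed by gene set enrichment analysis.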

[6] = tested on: patients with relapsed/refractory acute lymphoblastic leukemia
[7] = tested on: patients with relapsed or refractory hematologic malignancies; settings: phase I study at UT/MDACC; cited from earlier work
[8] = 1 of 24 patients, everolimus with HyperCVAD
[9] = all 24 patients, everolimus with HyperCVAD
[10] = patients in first salvage, everolimus with HyperCVAD
[11] = patients in second salvage and beyond, everolimus with HyperCVAD

With CO[C@H]1C[C@@H]2CC[C@@H](C)[C@@](O)(O2)C(=O)C(=O)N2CCCC[C@H]2C(=O)O[C@H]([C@H](C)C[C@@H]2CC[C@@H](OCCO)[C@H](OC)C2)CC(=O)[C@H](C)/C=C(\C)[C@@H](O)[C@@H](OC)C(=O)[C@H](C)C[C@H](C)/C=C/C=C/C=C/1C [everolimus] the “CR without platelet recovery (CRp)” value [1, 8] was 4%, the “CR without recovery of counts (CRi)” value [1, 8] was 4% and the “partial response (PR)” value ([1]; 2 of 24 patients, everolimus with HyperCVAD) was 8%. The “response in T-ALL patients” value ([1]; 5 of 10 heavily pretreated T-ALL patients, everolimus with HyperCVAD) was 50%, the “response in B-ALL patients” value ([1]; 5 of 13 patients (all CR), everolimus with HyperCVAD) was 39% and the “complete remission (CR)” value ([1]; 6 of 24 patients, everolimus with HyperCVAD) was 25%. For the same compound, the “response (CR/CRp) in first salvage” value ([1]; 7 of 11 patients, everolimus with HyperCVAD) was 64%, the “responses beyond second salvage” value ([1]; 10 patients, everolimus with HyperCVAD) was “no responses” and the “median OS” value ([1]; B-ALL patients, everolimus with HyperCVAD) was 23 weeks. For the same compound, the “median OS” value ([1]; T-ALL patients, everolimus with HyperCVAD) was 23 weeks, the “overall response rate (CR+CRp+CRi)” value [1, 9] was 33% and the “response noted (including PR)” value [1, 9] was 41%. For the same compound, the “no detectable MRD at response (multiparametric flow cytometry)” value ([1]; among patients who achieved CR/CRp/CRi) was 5 of the 8, the “CRi in second salvage” value ([1]; everolimus with HyperCVAD) was 1 of 3 and the “median EFS” value [1, 10] was 22 weeks. For the same compound, the “median OS” value [1, 10] was 29 weeks, the “median EFS” value [1, 11] was 7 weeks and the “median OS” value [1, 11] was 15 weeks. The complete cytogenetic response ([1]; responders with abnormal cytogenetics at diagnosis) was 3 patients, the “samples with reduced phosphorylation of S6RP (western blot)” value [2] was 62% and the “phosphorylation of S6RP pS235-S236 (RPPA)” value ([3]; 10 patients, 1-sided paired t-test P=0.007) was “inhibited phosphorylation”. The “phosphorylation of S6RP pS240-S244 (RPPA)” value ([3]; 10 patients, 1-sided paired t-test P=0.01) was “inhibited phosphorylation”, the “phosphorylation of 4EBP1, Akt, or other proteins” value ([3]; 24 h after first dose) was “No significant decreases; also recorded: No statistically significant differences” and the “phosphorylation of S6RP at pS235-S236 and pS240-S244 sites” value ([3]; everolimus 5 mg/day, RPPA and western blot) was “sufficiently blocked”. The “degree of inhibition of proteins or phosphorylated forms, 5 mg/day vs 10 mg/day” value ([3]; including Akt targets cyclin D1, FOXO3A, PRAS40 and Mcl-1) was “did not differ”, the “patients with elevation of PTEN levels by RPPA” value ([3]; of 10 patients with serial analysis) was “Five” and the “AUC and Cmax at steady state (C1D15 and C2D0) versus literature” value ([4]; 10-mg/day dose) was “higher than in previous published studies”. The “trough levels of everolimus, association” value ([4]; in vivo) was “not associated with response or toxicity”, the “AUC and Cmax between everolimus 5 mg/day and 10 mg/day” value ([4]; whole blood) was “dose-proportional” and the “expression of mTOR-sensitive genes induced by overexpression of Akt (GSEA)” value ([5]; 5 patients, C1D0 vs C1D1) was “significantly reduced”. For the same compound, the “inflammation-associated genes (TNF, EGF, IL-6 induced) (GSEA)” value ([5]; 5 patients, C1D0 vs C1D1) was “similarly reduced”, the “target genes of miR-21 (GSEA)” value ([5]; 5 patients, C1D0 vs C1D1) was “increased” and the “patient samples with increased PTEN expression (microarray)” value ([5]; P=0.016) was 4 of the 5. The “Cardiac: Pericardial effusion, G1/2” value ([6]; human, in vivo) was 0 N (%), the “Cardiac: Pericardial effusion, G3/4” value ([6]; human, in vivo) was 2 (8) N (%) and the “Cardiac: Tachycardia, G1/2” value ([6]; human, in vivo) was 3 (13) N (%). For the same compound, the “Cardiac: Tachycardia, G3/4” value ([6]; human, in vivo) was 1 (4) N (%), the “Constitutional: Fatigue, G1/2” value ([6]; human, in vivo) was 13 (54) N (%) and the “Constitutional: Fatigue, G3/4” value ([6]; human, in vivo) was 0 N (%). For the same compound, the “Constitutional: Headache, G1/2” value ([6]; human, in vivo) was 6 (25) N (%), the “Constitutional: Headache, G3/4” value ([6]; human, in vivo) was 4 (17) N (%) and the “Gastrointestinal: Diarrhea, G1/2” value ([6]; human, in vivo) was 8 (33) N (%). The “Gastrointestinal: Diarrhea, G3/4” value ([6]; human, in vivo) was 2 (8) N (%), the “Gastrointestinal: Nausea, G1/2” value ([6]; human, in vivo) was 9 (38) N (%) and the “Gastrointestinal: Nausea, G3/4” value ([6]; human, in vivo) was 0 N (%). The “Infection (one or more), G1/2” value ([6]; human, in vivo) was 0 N (%), the “Infection (one or more), G3/4” value ([6]; human, in vivo) was 23 (96) N (%) and the “Metabolic: ALT/AST, G1/2” value ([6]; human, in vivo) was 14 (58) N (%). The “Metabolic: ALT/AST, G3/4” value ([6]; human, in vivo) was 7 (29) N (%), the “Metabolic: Bilirubin, G1/2” value ([6]; human, in vivo) was 14 (58) N (%) and the “Metabolic: Bilirubin, G3/4” value ([6]; human, in vivo) was 2 (8) N (%). For the same compound, the “Metabolic: Hyperglycemia, G1/2” value ([6]; human, in vivo) was 7 (29) N (%), the “Metabolic: Hyperglycemia, G3/4” value ([6]; human, in vivo) was 12 (50) N (%) and the “Mucositis/stomatitis, G1/2” value ([6]; human, in vivo) was 10 (42) N (%). For the same compound, the “Mucositis/stomatitis, G3/4” value ([6]; human, in vivo) was 3 (13) N (%), the “Pulmonary: Dyspnea, G1/2” value ([6]; human, in vivo) was 1 (4) N (%) and the “Pulmonary: Dyspnea, G3/4” value ([6]; human, in vivo) was 1 (4) N (%). For the same compound, the “Pulmonary: Pleural effusions, G1/2” value ([6]; human, in vivo) was 1 (10) N (%), the “Pulmonary: Pleural effusions, G3/4” value ([6]; human, in vivo) was 2 (8) N (%) and the “Renal: Renal insufficiency, G1/2” value ([6]; human, in vivo) was 0 N (%). The “Renal: Renal insufficiency, G3/4” value ([6]; human, in vivo) was 4 (17) N (%), the “Renal: Urinary retention, G1/2” value ([6]; human, in vivo) was 1 (4) N (%) and the “Renal: Urinary retention, G3/4” value ([6]; human, in vivo) was 0 N (%). For the same compound, the “incidence of grade 3/4 hyperglycemia” value ([6]; human, in vivo) was 50%, the myelosuppression and neutropenia ([6]; human, in vivo) was “occurred in all 24 patients” and the “maximum tolerated dose (MTD) of everolimus” value ([6]; in combination with HyperCVAD, 3+3 design) was 5 mg/day. The “DLT at dose level 0” value ([6]; in vivo) was “no documented first or second cycle DLT”, the pneumonitis ([6]; in vivo) was “No documented cases” and the “tolerability of single-agent everolimus” value [7] was “well tolerated at a dose of 10 mg daily”.
